# Measurements published in paper PMC7867784 (Translational Lung Cancer Research, 2021).
# Test system: Japanese patients with RET-rearranged NSCLC
# Experiment: ALL-RET phase 1/2 trial: safety
# Format: in vivo, human
# In short: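 Adverse events were graded by NCI CTCAE v4.0, with causal relation to treatment recorded separately. Dose finding used a 3+3 de-escalation design with 3–6 patients per cohort. DLT was evaluated over the first 21-day cycle and defined as grade ≥4 thrombopenia, grade ≥3 febrile neutropenia, grade ≥4 neutropenia lasting ≥4 days, or grade ≥3 non-hematologic toxicity, with specified exceptions. Follow-up ran until January 2019.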
# [1] = 600 mg BID (N=6), dose limiting toxicity
# [2] = Japanese patients with RET-rearranged NSCLC
structure (smiles),measurement,setting,value
CCc1cc2c(cc1N1CCC(N3CCOCC3)CC1)C(C)(C)c1[nH]c3cc(C#N)ccc3c1C2=O [alectinib],"Constipation, any grade, number [causally related]",600 mg BID (N=6),4 [4]
same,"Constipation, any grade, percent",600 mg BID (N=6),66.7%
same,"Constipation, grade 1–2, number (total)",600 mg BID (N=6),4 [4]
same,"Constipation, grade 1–2, number [causally related]",600 mg BID (N=6),4 [4]
same,"Constipation, grade 3, number",600 mg BID (N=6),0
same,"Constipation, grade 4, number",600 mg BID (N=6),0
same,"Creatine phosphokinase increase, any grade, number (total)",600 mg BID (N=6),2 [2]
same,"Creatine phosphokinase increase, any grade, number [causally related]",600 mg BID (N=6),2 [2]
same,"Creatine phosphokinase increase, any grade, percent",600 mg BID (N=6),33.3%
same,"Creatine phosphokinase increase, grade 1–2, number (total)",600 mg BID (N=6),1[1]
same,"Creatine phosphokinase increase, grade 1–2, number [causally related]",600 mg BID (N=6),1[1]
same,"Creatine phosphokinase increase, grade 4, number",600 mg BID (N=6),0
same,"Creatinine increase, any grade, number (total)",600 mg BID (N=6),2 [2]
same,"Creatinine increase, any grade, number [causally related]",600 mg BID (N=6),2 [2]
same,"Creatinine increase, any grade, percent",600 mg BID (N=6),33.3%
same,"Creatinine increase, grade 1–2, number (total)",600 mg BID (N=6),2[2]
same,"Creatinine increase, grade 1–2, number [causally related]",600 mg BID (N=6),2[2]
same,"Creatinine increase, grade 3, number",600 mg BID (N=6),0
same,"Creatinine increase, grade 4, number",600 mg BID (N=6),0
same,"Dysgeusia, any grade, number (total)",600 mg BID (N=6),2 [2]
same,"Dysgeusia, any grade, number [causally related]",600 mg BID (N=6),2 [2]
same,"Dysgeusia, any grade, percent",600 mg BID (N=6),33.3%
same,"Dysgeusia, grade 1–2, number (total)",600 mg BID (N=6),2 [2]
same,"Dysgeusia, grade 1–2, number [causally related]",600 mg BID (N=6),2 [2]
same,"Dysgeusia, grade 3, number",600 mg BID (N=6),0
same,"Dysgeusia, grade 4, number",600 mg BID (N=6),0
same,"Erythema multiforme, any grade, number (total)",600 mg BID (N=6),1 [1]
same,"Erythema multiforme, any grade, number [causally related]",600 mg BID (N=6),1 [1]
same,"Erythema multiforme, any grade, percent",600 mg BID (N=6),16.7%
same,"Erythema multiforme, grade 1–2, number",600 mg BID (N=6),0
same,"Erythema multiforme, grade 4, number",600 mg BID (N=6),0
same,"Hepatic function abnormal, any grade, number (total)",600 mg BID (N=6),2 [2]
same,"Hepatic function abnormal, any grade, number [causally related]",600 mg BID (N=6),2 [2]
same,"Hepatic function abnormal, any grade, percent",600 mg BID (N=6),33.3%
same,"Hepatic function abnormal, grade 1–2, number (total)",600 mg BID (N=6),1 [1]
same,"Hepatic function abnormal, grade 1–2, number [causally related]",600 mg BID (N=6),1 [1]
same,"Hepatic function abnormal, grade 4, number",600 mg BID (N=6),0
same,"Lymphocyte decrease, any grade, number (total)",600 mg BID (N=6),1 [1]
same,"Lymphocyte decrease, any grade, number [causally related]",600 mg BID (N=6),1 [1]
same,"Lymphocyte decrease, any grade, percent",600 mg BID (N=6),16.7%
same,"Lymphocyte decrease, grade 1–2, number",600 mg BID (N=6),0
same,"Lymphocyte decrease, grade 3, number",600 mg BID (N=6),0
same,"Lymphocyte decrease, grade 4, number (total)",600 mg BID (N=6),1 [1]
same,"Lymphocyte decrease, grade 4, number [causally related]",600 mg BID (N=6),1 [1]
same,"Myalgia, any grade, number (total)",600 mg BID (N=6),3 [3]
same,"Myalgia, any grade, number [causally related]",600 mg BID (N=6),3 [3]
same,"Myalgia, any grade, percent",600 mg BID (N=6),50.0%
same,"Myalgia, grade 1–2, number (total)",600 mg BID (N=6),3 [3]
same,"Myalgia, grade 1–2, number [causally related]",600 mg BID (N=6),3 [3]
same,"Myalgia, grade 3, number",600 mg BID (N=6),0
same,"Myalgia, grade 4, number",600 mg BID (N=6),0
same,"Oedema peripheral, any grade, number (total)",600 mg BID (N=6),2 [2]
same,"Oedema peripheral, any grade, number [causally related]",600 mg BID (N=6),2 [2]
same,"Oedema peripheral, any grade, percent",600 mg BID (N=6),33.3%
same,"Oedema peripheral, grade 1–2, number (total)",600 mg BID (N=6),2 [2]
same,"Oedema peripheral, grade 1–2, number [causally related]",600 mg BID (N=6),2 [2]
same,"Oedema peripheral, grade 3, number",600 mg BID (N=6),0
same,"Oedema peripheral, grade 4, number",600 mg BID (N=6),0
same,"Rash, any grade, number (total)",600 mg BID (N=6),1 [1]
same,"Rash, any grade, number [causally related]",600 mg BID (N=6),1 [1]
same,"Rash, any grade, percent",600 mg BID (N=6),16.7%
same,"Rash, grade 1–2, number",600 mg BID (N=6),0
same,"Rash, grade 4, number",600 mg BID (N=6),0
same,"Thromboembolic event, any grade, number (total)",600 mg BID (N=6),1 [1]
same,"Thromboembolic event, any grade, number [causally related]",600 mg BID (N=6),1 [1]
same,"Thromboembolic event, any grade, percent",600 mg BID (N=6),16.7%
same,"Thromboembolic event, grade 1–2, number",600 mg BID (N=6),0
same,"Thromboembolic event, grade 4, number",600 mg BID (N=6),0
same,"Creatine phosphokinase increase, grade 3, number (total)",[1],1[1]*
same,"Creatine phosphokinase increase, grade 3, number [causally related]",[1],1[1]*
same,"Erythema multiforme, grade 3, number (total)",[1],1 [1]*
same,"Erythema multiforme, grade 3, number [causally related]",[1],1 [1]*
same,"Hepatic function abnormal, grade 3, number (total)",[1],1 [1]*
same,"Hepatic function abnormal, grade 3, number [causally related]",[1],1 [1]*
same,"Rash, grade 3, number (total)",[1],1 [1]*
same,"Rash, grade 3, number [causally related]",[1],1 [1]*
same,"Thromboembolic event, grade 3, number (total)",[1],1 [1]*
same,"Thromboembolic event, grade 3, number [causally related]",[1],1 [1]*
same,patients whose treatment was discontinued due to DLTs,"600 mg BID, out of 6 patients",2
same,MTD (maximum tolerated dose),[2],450 mg BID
same,recommended dose (RD) for phase 2,[2],450 mg BID
same,DLTs observed in case S1-3,"cohort 1, 600 mg BID",grade 3 rash and hepatic function abnormal
same,DLTs observed in case S1-4,"cohort 1, 600 mg BID",grade 3 erythema multiforme and thromboembolic event
same,number of dose-limiting toxicities (DLTs),"phase 1 cohort 1, 600 mg BID, 6 patients",5
same,patients with DLTs,"phase 1 cohort 1, 600 mg BID, of 6 patients",3
same,DLTs,"phase 1 cohort 2, 450 mg BID, 3 patients",no DLTs
same,grade 3 adverse events including pneumonitis,"phase 2, 450 mg BID",4%
